The record followed here is the EternaBench riboswitch data.

This series has as its system MS2 coat protein. The series is described as follows: apparent Kd, MS2 coat protein; higher = weaker binding; RNA-MaP array; FMN 200 µM where present. The procedure, abridged: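 The apparent Kd is reported as the median of filtered per-cluster binding-curve fits. To get these curves, designs transcribed by stalled E. coli RNA polymerase on Illumina sequencing-chip clusters were titrated with SNAP-549-labelled MS2 coat protein from 0.7 or 1.5 nM, doubling to 3 µM. Titrations were run without and then with constant ligand in 100 mM Tris-HCl pH 7.5, 80 mM KCl, 4 mM MgCl2, BSA, DTT, yeast tRNA and Tween-20, and green signal was normalised to red-channel RNA signal and control-cluster median Fmax.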

The mark [1] stands for this setting: designed as: OFF switch for flavin mononucleotide, no ligand.
The mark [2] stands for this setting: ligand present: flavin mononucleotide, designed as: OFF switch for flavin mononucleotide.
Setting [3] is: designed as: ON switch for flavin mononucleotide, no ligand.
[4] abbreviates: ligand present: flavin mononucleotide, designed as: ON switch for flavin mononucleotide.

As a reminder, the apparent Kd is the concentration giving half-maximal binding under the conditions of the assay. As for “UUUUCUUUUGUGAGGAUAUACUUGUUUUUUUUUUUGUAGAAGGCACAUGAGGAUCACCCAUGUACUCUUUCCUG”, the “apparent Kd” value under setting [1] was found to be 19.7 nM and the “apparent Kd” value under setting [2] turned out to be 22.6 nM.
On to “UUUUAACAUGAGGAUCACCCAUGUGAGGAUAUCGAAAUUUAUAUUUAUAUUUAUAUUUCGAGAAGGCACAUUUU”, for which the “apparent Kd” value runs as follows: under setting [1], 176 nM; under setting [2], 156 nM.
As for “UUAAAUCGAAACAUGAGGAUCACCCAUGUGUUGUGGUUAAUAUAGGAUAUGUGUAUACUUUUAUGACAGAAGGAUGAUGAUACU”, the “apparent Kd” value runs as follows: under setting [3], 16.2 nM; under setting [4], 13.2 nM.
The corresponding values for “AAAAGACAUGAGGAUCACCCAUGUUAAAACGUAGGAGGAUAUGUAUGGAAAACAUGCUGUACAGAAGGCCUGUGUC” are 17.3 nM and 17.1 nM.
On to “AAAAAUGGAGGAUAUACAUGAGGAUCACCCAUGUGUGGGCAUACUAUGUCGGCGUCAGGUAGAAGGCCAAAAAA”, for which the “apparent Kd” value is, setting by setting: under setting [1], 40.8 nM; under setting [2], 48.9 nM.
For the sequence “UGAUCGAGAGAUCUUAGAUUCUGGUAGGAUAUACAUAUAGUAAUAUAGACAUGAGGAUCACCCAUGUAGAAGGACUAGAGUCUA”, the “apparent Kd” value worked out at 6.9 nM under setting [1] and 8.65 nM under setting [2].
On to “GGGUACAUCGGAGGAUAUCAUGAAAAUACAUGAGGAUCACCCAUGUCGAUGGAGACAUCGGAGAUUGAGAAGGCCGAUGUACCG”, for which the “apparent Kd” value runs as follows: under setting [3], 11.9 nM; under setting [4], 6.01 nM.
In the case of “AUACACUAAGUGAGGAUAUCGAUUUCUUUAAGGAUCGAGAAGGCACAUGAGGAUCACCCAUGUUUGACGUGAAU”, the “apparent Kd” value by setting is: under setting [1], 34.4 nM; under setting [2], 75.8 nM.
On to “AUACUCAUGUAAGGAUAUGCAGCCGUUUCGGCUGCAGAAGGUACUAUAAUACAUGAGGAUCACCCAUGUCUUUUUAAUUUUUAC”, for which the “apparent Kd” value is, setting by setting: under setting [3], 281 nM; under setting [4], 38.9 nM.
For the sequence “UGGGCGUGUGUCAGGAUAUGUGCUCUUCCUAGAGCGUAGAAGGGACAUGAGGAUCACCCAUGUCGAAUUGCCAA”, the “apparent Kd” value came out at 17.4 nM under setting [1] and 30.7 nM under setting [2].
Consider “UUCAUUAACAUGAGGAUCACCCAUGUUGGCCAGUCUCACACCAGAAGGCACGUUGAGCACAACAGUGAGGAUAUGGGUGACAUA”, for which the “apparent Kd” value reads like this: under setting [3], 286 nM; under setting [4], 52.9 nM.
Regarding “UCGUGAAGGAUAGGAUAUGGACAUGAGGAUCACCCAUGUACAUGGGAAUGUAUACUGAAUUUGUACUAGAAGGGUUACAUAAAU”, the “apparent Kd” value amounted to 49.8 nM under setting [1] and 36.6 nM under setting [2].
The corresponding values for “GCAUGUGUAUAAGGAUAUGCAUCACUGAGAAAUUUAGUGAGGAAGAUCACAUGAGGAUCACCCAUGUAGAAGGUAUACACGUGC” are 7.32 nM and 52.3 nM.
For the sequence “AUUUAUUAGUAAGGAUAUACUAGCGAUUAGCUUGUAGAAGGUACAGUCUUAUGUAUAGCAUGUUAACAUGAGGAUCACCCAUGU”, the “apparent Kd” value under setting [3] came out at 23.2 nM and the “apparent Kd” value under setting [4] came to 13.1 nM.
For the sequence “AGCUGUGGCCGAGGAUAUCUGAACUCAAUAACCGAAAUAUAAUCGGACAUGAGGAUCACCCAUGUAGAGAAGGCGGUCUCAGCA”, the “apparent Kd” value runs as follows: under setting [1], 34 nM; under setting [2], 56.5 nM.
“UAUGAACAUGAGGAUCACCCAUGUGGUACGAUCACAGGAUAUCACCUCGGACGUGCGAUGUGAGAAGGGUGAUGGU”: the “apparent Kd” value by setting is: under setting [3], 81.6 nM; under setting [4], 29.4 nM.
As for “CAGCCCUGAGGAUAUCCCUACUUGUACAUGAGGAUCACCCAUGUUCUCCUCUGGGCUUCGGGAGAAGGCAGGUCUC”, the “apparent Kd” value under setting [1] was 14.6 nM and the “apparent Kd” value under setting [2] was determined as 16.8 nM.
The corresponding values for “GAAAACGGAGAGGAUAUUUGAGAUCAAAGCUCCAAAGAAGGCUCCACAUGAGGAUCACCCAUGUGGUCUUCAAU” are 14.6 nM and 107 nM.
The like results for “AAAUAUAAGCGAGGAUAUAUACAUGAGGAUCACCCAUGUCCCAUGUCAUGAGCAUCAGCCAUGUAGUAGAAGGCGCACAUGAGG” were, in that order, 100 nM and 53.5 nM.
Consider “GCACAUUUGUAAGGAUAUACUACAUGAGGAUCACCCAUGUGCAUGGAGAUUGUAGAAGGUACAGCAAUAUUGAUUAACGUUAUA”, for which the “apparent Kd” value reads like this: under setting [3], 134 nM; under setting [4], 77.2 nM.
As to “GACAUCGCAGGAUAUUAGGGUUUGUACAUGAGGAUCACCCAUGUUAAUUGGGUUAAUGUCUAAGAAGGGCGGUGUC”, the “apparent Kd” value is, setting by setting: under setting [1], 147 nM; under setting [2], 240 nM.
The like results for “CUUUUGUGAGGAUAUUAGUAGUAAAUUAAUAAAAUUACUACUGAGAAGGCACAUGAGGAUCACCCAUGUUCCUC” were, in that order, 30.8 nM and 190 nM.
The corresponding values for “UUUUUCUGUGUGAGGAUAUACUUUGUUUGGUCGUUGUAGAAGGCACAUGAGGAUCACCCAUGUAGUUUGUUGUG” are 23.9 nM and 33.1 nM.
“CCCUCAAGCGAGGAUAUAAAUGCGCAUUCGCGGUUAGAAGGCGCUACAUGAGGAUCACCCAUGUAAUAAAAUGG”: the “apparent Kd” value reads like this: under setting [1], 68.2 nM; under setting [2], 86.4 nM.
For the sequence “AAGAAGUCAGGAUAUCCAUGGCGGCACUUGCGUGGUGGCGUGGAGAAGGGACAUGAGGAUCACCCAUGUAAAGG”, the “apparent Kd” value was found to be 149 nM under setting [1] and 173 nM under setting [2].
The like results for “GGAUGAGAAACUCAUCCAUAACGAACAUGAGGAUCACCCAUGUAGGAUAUGCUACUCAAAGAGUAGCAGAAGGACAUGUGUCUU” were, in that order, 29.6 nM and 144 nM.
The corresponding values for “GAGCGAAAGCUCAAUGUCGAUAGCAGAAGGACAUGUAAUCAUGAAAUAACAUGAGGAUCACCCAUGUAGGAUAUGCUAUCGACU” are 309 nM and 88.8 nM.
As to “CGUUAUGAUAAAGGAUAUAUAAUAGAUAUACAUGAGGAUCACCCAUGUUACAUGGAUUCAAAUUUAUAGAAGGUUAUCCUAUCG”, the “apparent Kd” value under setting [1] came to 36 nM and the “apparent Kd” value under setting [2] amounted to 22.6 nM.
The corresponding values for “UGGACCGAGCUAUCGGUUGACUGGGAGGAUAUGACAUGAGGAUCACCCAUGUGGGAUCUAAAUUGUCAGAAGGCUCGAUCUGGG” are 258 nM and 257 nM.
The corresponding values for “AUGCUUCACACAGGAUAUACAUGAGGAUCACCCAUGUGUGGGCGGUAGCUCGAAAGAGCUACCGGGUAGAAGGGUGUGAAGCAU” are 27.1 nM and 132 nM.
Turning to “AAAAUCUAUAGAGGAUAUCCAUACGCUGCAUACGGAGAAGGCUAACAAUCAUGAGGACAUGAGGAUCACCCAUGUUGUGACCAU”, the “apparent Kd” value under setting [3] turned out to be 17.6 nM and the “apparent Kd” value under setting [4] was determined as 9.82 nM.
As to “AAGAAGAUAGGAUAUACGAGGAGAGGAGAGAAGAGGUGAGGACAUGAGGAUCACCCAUGUAGAAGGAUCAGGAA”, the “apparent Kd” value is 46.6 nM under setting [1] and 35.6 nM under setting [2].
On to “GUAGCAUAGGCAGGAUAUUCAUAUAAUAAAUAAACAUGAGGAUCACCCAUGUGGCGAAAGCCUUGGGAGAAGGGCCAAUGCUAC”, for which the “apparent Kd” value reads like this: under setting [3], 933 nM; under setting [4], 60.9 nM.
On to “CCCAGCUAUGUGAGGAUAUUCACAUCGAUGGUAGUGAAGAAGGCACAUGAGGAUCACCCAUGUUGGUUGCCGAU”, for which the “apparent Kd” value was 19.4 nM under setting [1] and 28.7 nM under setting [2].
The corresponding values for “UAGUAGUGAGGAUAUACAUGGAUAUACAUUCAUGUGGACCUACAUGAGGAUCACCCAUGUAGAAGGCACUACUA” are 41.9 nM and 91.4 nM.
For the sequence “GUAGCUCCUGACAUGAGGAUCACCCAUGUUCAAUUAUUAAAUCAGGAUAUCGGCUAGAAACUAGCCGAGAAGGGAUAUGCUACU”, the “apparent Kd” value by setting is: under setting [3], 5.13 nM; under setting [4], 5.97 nM.
On to “CUAAAUCAUGUAGGAUAUGCAUGGCGAAGCUACGCAGAAGGACAUGAGGAUCACCCAUGUCUCUCCGUCUGGGUACAGACGGAG”, for which the “apparent Kd” value under setting [1] was 18.9 nM and the “apparent Kd” value under setting [2] was 120 nM.
The corresponding values for “GCUAGUCAUGUCAGGAUAUGCAGAUCCUUGGAUCUGCAGAAGGGACAUGAGGAUCACCCAUGUGCCUAGCUAGC” are 41 nM and 317 nM.
The like results for “UUUUAACAUGAGGAUCACCCAUGUGAGGAUAUCGAAAUUUAUAUUAAUAUUAUUUUUACGAGAAGGCACAUUUU” were, in that order, 90.3 nM and 95.4 nM.
The corresponding values for “CUUUUGUGAGGAUAUCAUUAGUAAAAAAAUAAAAUUACUACUGAGAAGGCACAUGAGGAUCACCCAUGUUCCUC” are 35.5 nM and 233 nM.
Turning to “CUUCGUAUAGAGGAUAUAGGAUACCUCGGUGUCCUAGAAGGCUGUACAUGAGGAUCACCCAUGUACUUCAGAUC”, the “apparent Kd” value was determined as 11.6 nM under setting [1] and 16 nM under setting [2].
For the sequence “GACUGGCAGCUAGGAUAUGGGCGAUCACAUGAGGAUCACCCAUGUCAACAUCAAAACAAGAUUAACCAGAAGGAGCCGCGGGUU”, the “apparent Kd” value by setting is: under setting [3], 16.1 nM; under setting [4], 110 nM.
“ACCAGCUCGUCAGGAUAUACGUCACUGCGUCAGCAGUGUGGUAAGAUCACAUGAGGAUCACCCAUGUAGAAGGGACGAGCUGAU”: the “apparent Kd” value worked out at 13.3 nM under setting [1] and 245 nM under setting [2].
The like results for “UUAUAUAGUGUGAGGAUAUGCUGGUCCUUGGAUCAGCAGAAGGCACAUGAGGAUCACCCAUGUAGUUAAAUUUA” were, in that order, 34.4 nM and 134 nM.
For “CACUCACAUGAGGAUCACCCAUGUCCUAGCAGGUCAGGAUAUAGCUCGGAUGCGUUGAGUCUAGAAGGGACAGGUU”, the “apparent Kd” value under setting [3] is 184 nM and the “apparent Kd” value under setting [4] came to 63.6 nM.
Take “UUUAUGUCAGGAUAUGAUUAGAUCUACUUCGGUAGAUCUAAUCAGAAGGGACAUGAGGAUCACCCAUGUAGUUU”: the “apparent Kd” value amounted to 111 nM under setting [1] and 226 nM under setting [2].
The like results for “AUAAUGAGUCAAGGAUAUCCGAGCUGAAUGCUUGGAGAAGGUGACAUGAGGAUCACCCAUGUCUCUCCGAGCAUGGUAUUCUCA” were, in that order, 28.4 nM and 26.6 nM.
The like results for “GGGCCGGUGGAGAAGGAGCUUACGAAACGUAGGCUAGGAUAUCCACAUGAGGAUCACCCAUGUGGGAAUAUCUGAUUUUCACAG” were, in that order, 4.4 nM and 4.48 nM.
